Data from ChEMBL document CHEMBL5532650, “Discovery of an orally active nitrothiophene-based antitrypanosomal agent” (Eur J Med Chem, 2024).
Activity calls are given as the source filed them. The rule behind the calls is not given here.

Key:
[1] = tested on: Trypanosoma brucei brucei; test: Antitrypanosomal activity against bloodstream forms of Trypanosoma brucei brucei strain 427 assessed as growth inhibition measured after 48 hrs by Alamar blue assay; type: functional, organism-based; details: Trypanosoma brucei, 427, 48 h
How it was run: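 Bloodstream T. b. brucei 427 at 5 x 10^3 cells/well in supplemented HMI-9 with 10% FBS. Compounds in DMSO over 0.01–50 μM, triplicates. After 48 h exposure, Alamar blue was added for 4 h at 37°C. Fluorescence read at ex/em 530/590 nm; suramin was the positive control. EC50 = half-maximal trypanosomal viability.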

HepG2 = test: (§1) Cytotoxicity against human HepG2 cells assessed as cell growth measured after 72 hrs mby MTT assay; type: toxicity, cell-based; details: hepg2, 72 h
How it was run: (§2)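 HepG2 in DMEM:F12 with 10% FBS were seeded at 5 x 10^5 cells/mL and allowed 18-24 h. Compounds in DMSO over 0.01–300 μM for 72 h. MTT was then added for 30 min, formazan dissolved in DMSO and absorbance read at 550 nm. Triplicates; SDS (10%) and podophyllotoxin were the controls. CC50 = half-maximal cellular viability.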

[2] = tested on: Trypanosoma brucei rhodesiense; test: Inhibition of Trypanosoma brucei rhodesiense MVAT4 strain Cathepsin-L expressed in Pichia pastoris at 10 uM relative to control
How it was run: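 Trypanosomal cathepsin L, expressed in Pichia pastoris and purified, was tested at 10 μM after 1 hour. The read-out was percentage inhibition, with E-64 as positive control.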

[3] = Selectivity index, ratio of CC50 for cytotoxicity against human HepG2 cells to EC50 for Antitrypanosomal activity against bloodstream forms of Trypanosoma brucei brucei strain 427; type: toxicity, cell-based; details: read-out: Selectivity Index
[4] = tested on: Trypanosoma brucei gambiense; test: Antitrypanosomal activity against bloodstream forms of Trypanosoma brucei gambiense 130R assessed as growth inhibition incubated for 68 hrs followed by treated with resazurin 4 to 6 hrs by resazurin based fluorescence assay; type: functional, organism-based
How it was run: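 Bloodstream 130R at 4x10^4 parasites/well in HMI-9 with 15% heat-inactivated fetal calf and 5% human serum. Eleven 3-fold dilutions spanned 100 to 0.002 μM. Plates ran 68 h at 37 °C in 5% CO2, then resazurin for 4–6 h. Fluorescence read at ex/em 536/588 nm; melarsoprol was the control.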

[5] = tested on: Trypanosoma brucei rhodesiense; test: Antitrypanosomal activity against bloodstream forms of Trypanosoma brucei rhodesiense STIB 900 assessed as growth inhibition incubated for 70 hrs followed by treated with resazurin 2 to 4 hrs by resazurin based fluorescence assay; type: functional, organism-based
How it was run: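 Bloodstream STIB 900 at 2x10^4 parasites/well in HMI-9 with 15% heat-inactivated horse serum. Eleven 3-fold dilutions spanned 100 to 0.002 μM. Plates ran 70 h at 37 °C in 5% CO2, then resazurin for 2–4 h. Fluorescence read at ex/em 536/588 nm; melarsoprol was the control.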

[6] = Metabolic stability in mouse liver microsomes assessed as half life at 0.1 uM measured for every 15 mins by HPLC-MS/MS analysis; type: ADME, Microsome; details: 0.25 h
[7] = Metabolic stability in mouse liver S9 fraction assessed as half life at 0.1 uM measured for every 15 mins by HPLC-MS/MS analysis; type: ADME, subcellular; details: s9, 0.25 h
[8] = Initial plasma concentration in C57BL/6 mouse at 1 mg/kg, iv measured upto 24 hrs by LC-MS/MS analysis; type: ADME, organism-based
How it was run: (§3)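 Fasted male C57BL/6 mice (n = 3/group) were given a single IV dose of 1 mg/kg. Vehicle was 5% DMSO, 10% solutol and 85% PBS with 20% Captisol, at 1 mL/kg. Blood was taken at 0.083, 0.25, 0.5, 1, 2, 4, 6, 8 and 24 h and spun at 4°C to plasma. Plasma levels were measured by LC-MS/MS and parameters derived by non-compartmental analysis.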

[9] = Half life in C57BL/6 mouse at 1 mg/kg, iv measured upto 24 hrs by LC-MS/MS analysis; type: ADME, organism-based; details: in vivo; how it was run: as §3
[10] = AUC (0 to t) in C57BL/6 mouse at 1 mg/kg, iv measured upto 24 hrs by LC-MS/MS analysis; type: ADME, organism-based; details: in vivo; how it was run: as §3
[11] = AUC (0 to infinity) in C57BL/6 mouse at 1 mg/kg, iv measured upto 24 hrs by LC-MS/MS analysis; type: ADME, organism-based; details: in vivo; how it was run: as §3
[12] = Apparent volume of distribution in C57BL/6 mouse at 1 mg/kg, iv measured upto 24 hrs by LC-MS/MS analysis; type: ADME, organism-based; details: in vivo, read-out: Vz; how it was run: as §3
[13] = Clearance in C57BL/6 mouse at 1 mg/kg, iv measured upto 24 hrs by LC-MS/MS analysis; type: ADME, organism-based; details: in vivo; how it was run: as §3
[14] = Volume of distribution at steady state in C57BL/6 mouse at 1 mg/kg, iv measured upto 24 hrs by LC-MS/MS analysis; type: ADME, organism-based; details: in vivo, read-out: Vdss; how it was run: as §3
[15] = Mean residence time in C57BL/6 mouse at 1 mg/kg, iv measured upto 24 hrs by LC-MS/MS analysis; type: ADME, organism-based; details: in vivo; how it was run: as §3
[16] = Tmax in C57BL/6 mouse at 5 mg/kg, po measured upto 24 hrs by LC-MS/MS analysis; details: in vivo
[17] = Cmax in C57BL/6 mouse at 5 mg/kg, po measured upto 24 hrs by LC-MS/MS analysis; details: in vivo
[18] = Half life in C57BL/6 mouse at 5 mg/kg, po measured upto 24 hrs by LC-MS/MS analysis; details: in vivo
[19] = AUC (0 to t) in C57BL/6 mouse at 5 mg/kg, po measured upto 24 hrs by LC-MS/MS analysis; details: in vivo
[20] = Oral bioavailability in C57BL/6 mouse at 5 mg/kg measured upto 24 hrs by LC-MS/MS analysis; details: in vivo
[21] = AUC (0 to infinity) in C57BL/6 mouse at 5 mg/kg, po measured upto 24 hrs by LC-MS/MS analysis; details: in vivo
[22] = Mean residence time in C57BL/6 mouse at 5 mg/kg, po measured upto 24 hrs by LC-MS/MS analysis; details: in vivo
[23] = tested on: Trypanosoma brucei rhodesiense; test: In vivo antitrypanosomal activity against Trypanosoma brucei rhodesiense infected in female NMRI mouse assessed survival rate at 200 mg/kg, po qd measured upto 60 days; details: time <= 60.0 day
[24] = tested on: Trypanosoma brucei brucei; test: In vivo antitrypanosomal activity against Trypanosoma brucei brucei AnTat1.1 trypomastigotes expressing Renilla luciferase infected in BALB/c mouse assessed reduction in parasitemia at 100 mg/kg, po treated for 5 days; details: time 5.0 day
[25] = tested on: Trypanosoma brucei brucei; test: In vivo antitrypanosomal activity against Trypanosoma brucei brucei AnTat1.1 trypomastigotes expressing Renilla luciferase infected in BALB/c mouse assessed suppression of parasite growth at 100 mg/kg, po treated for 5 days; details: time 5.0 day
[26] = tested on: Trypanosoma brucei brucei; test: In vivo antitrypanosomal activity against Trypanosoma brucei brucei AnTat1.1 trypomastigotes expressing Renilla luciferase infected in BALB/c mouse assessed suppression of parasite growth at 100 mg/kg, ip treated for 5 days; details: time 5.0 day
[27] = Tmax in mouse at 25 mg/kg, po; type: ADME, organism-based; details: in vivo
[28] = Half life in mouse at 25 mg/kg, po; type: ADME, organism-based; details: in vivo
[29] = Selectivity index, ratio of CC50 for cytotoxicity against human HepG2 cells to EC50 for Antitrypanosomal activity against bloodstream forms of Trypanosoma brucei gambiense 130R; type: toxicity, cell-based
[30] = Selectivity index, ratio of CC50 for cytotoxicity against human HepG2 cells to EC50 for Antitrypanosomal activity against bloodstream forms of Trypanosoma brucei rhodesiense STIB 900; type: toxicity, cell-based
[31] = as §1; type: toxicity, cell-based; details: HepG2 cells; how it was run: as §2

| SMILES | EC50 [1] | CC50 (HepG2) | inhibition [2] | selectivity ratio [3] | EC50 [4] | EC50 [5] | t1/2 [6] | other results |
| --- | --- | --- | --- | --- | --- | --- | --- | --- |
| Cc1ncc([N+](=O)[O-])n1CC(=O)N[C@H](/C=C/S(=O)(=O)c1ccccc1)CCc1ccccc1 | > 50000 nM | > 300000 nM | 44.1% |  |  |  |  |  |
| O=C(NCCCS(=O)(=O)c1ccccc1)c1ccc([N+](=O)[O-])o1 | 990 nM | 44600 nM | 15% | 45 |  |  |  |  |
| CNC(=O)/C=C/CNC(=O)c1ccc([N+](=O)[O-])s1 | 540 nM | > 75000 nM | 43.9% |  | 130 nM | 140 nM | > 60 min | t1/2 [7]: > 60 min; C0 at 24 h [8]: 636 ng/mL; half-life [9]: 24 min; AUC(0-t) at 24 h [10]: 333 ng·h/mL; AUC [11]: 343.2 ng·h/mL; Vd [12]: 1.7 L/kg; clearance [13]: 48.8 mL/min/kg; Vd [14]: 1.6 L/kg; MRT [15]: 30 min; Tmax [16]: 18 min; Cmax [17]: 1650 ng/mL; half-life [18]: 30 min; AUC(0-t) at 24 h [19]: 1700 ng·h/mL; F [20]: 99.2%; AUC [21]: 1702.8 ng·h/mL; MRT [22]: 54 min; Activity [23]: Active; Activity [24]: Active; Activity [25]: Active; Activity [26]: Active |
| CS(=O)(=O)CCCNC(=O)c1ccc([N+](=O)[O-])s1 | 1290 nM | 98600 nM | 11.1% | 76.4 |  |  |  |  |
| CSc1ccc(OCc2ncc([N+](=O)[O-])n2C)cc1 [FEXINIDAZOLE] |  |  |  |  |  |  |  | Tmax [27]: 15 min; half-life [28]: 48 min |
| CS(=O)(=O)/C=C/CNC(=O)c1ccc([N+](=O)[O-])s1 | 640 nM | 98600 nM | 23.2% | 154 | 250 nM | 120 nM | > 60 min | selectivity ratio [29]: 395; selectivity ratio [30]: 822; t1/2 [7]: > 60 min |
| CS(=O)(=O)CCCNC(=O)c1cccs1 | > 30000 nM | > 150000 nM | inactive |  |  |  |  |  |
| Nc1nc(N)nc(Nc2ccc([As]3SCC(CO)S3)cc2)n1 (stereo not given) [MELARSOPROL] |  |  |  |  | 10 nM | 10 nM |  |  |
| CNC(=O)/C=C/[C@H](CCc1ccccc1)NC(=O)c1ccc([N+](=O)[O-])o1 | 300 nM | 41700 nM | 54.8% | 139 | 60 nM | 140 nM | > 60 min | selectivity ratio [29]: 694; selectivity ratio [30]: 298; t1/2 [7]: 20.49 min |
| CNC(=O)CCCNC(=O)c1cccs1 | > 30000 nM | > 300000 nM | inactive |  |  |  |  |  |
| CNC(=O)/C=C/[C@H](CCc1ccccc1)NC(=O)c1ccc([N+](=O)[O-])s1 | 180 nM | 60000 nM | 58.4% | 333 | 30 nM | 40 nM | > 60 min | selectivity ratio [29]: 2000; selectivity ratio [30]: 1500; t1/2 [7]: 19.49 min |
| O=C(NC/C=C/S(=O)(=O)c1ccccc1)c1ccc([N+](=O)[O-])s1 | 6350 nM | 20400 nM |  |  | 320 nM | 610 nM |  |  |
| CNC(=O)CCCNC(=O)c1ccc([N+](=O)[O-])s1 | 4120 nM | 69500 nM | inactive | 16.9 | 1880 nM | 1960 nM |  | selectivity ratio [29]: 37; selectivity ratio [30]: 35.5 |
| CS(=O)(=O)/C=C/CNC(=O)c1cccs1 | > 30000 nM | > 300000 nM | 23.6% |  |  |  |  |  |
| O=C(NC/C=C/S(=O)(=O)c1ccccc1)c1ccc([N+](=O)[O-])o1 | 980 nM | 59400 nM | 17.7% | 60.6 | 200 nM | 1770 nM | > 60 min | selectivity ratio [30]: 33.5; t1/2 [7]: 12.99 min |
| CNC(=O)/C=C/CNC(=O)c1ccc([N+](=O)[O-])o1 | 1690 nM | > 75000 nM | 17% |  | 470 nM | 220 nM |  |  |
| CS(=O)(=O)/C=C/CNC(=O)c1ccc([N+](=O)[O-])o1 | 440 nM | 21800 nM | 21.2% | 49.5 | 60 nM | 50 nM | > 60 min |  |
| O=C(N[C@H](/C=C/S(=O)(=O)c1ccccc1)CCc1ccccc1)c1cc(Cl)c([N+](=O)[O-])[nH]1 | 31200 nM | > 160000 nM | 26.7% |  |  |  |  |  |
| O=C(NC/C=C/S(=O)(=O)c1ccccc1)c1ccco1 | 1950 nM | 66300 nM | 30.6% | 34 |  |  |  |  |
| O=C(N[C@H](/C=C/S(=O)(=O)c1ccccc1)CCc1ccccc1)c1ccc([N+](=O)[O-])o1 | 110 nM |  | 78.1% |  | 70 nM | 2730 nM |  | CC50 at 72 h [31]: 5170 nM |
